Assay results as given in ChEMBL document CHEMBL1125455, “Novel anthraquinone inhibitors of human leukocyte elastase and cathepsin G” (J Med Chem, 1992).
Calls of active or inactive are those of the source. The calls are words filed in the database; no cut-off is given here.

Legend:
[1] = biological target: T1, Neutrophil elastase (Homo sapiens, UniProt P08246); assay: In vitro inhibition of human leukocyte elastase.
T1 sequence (P08246 whole entry): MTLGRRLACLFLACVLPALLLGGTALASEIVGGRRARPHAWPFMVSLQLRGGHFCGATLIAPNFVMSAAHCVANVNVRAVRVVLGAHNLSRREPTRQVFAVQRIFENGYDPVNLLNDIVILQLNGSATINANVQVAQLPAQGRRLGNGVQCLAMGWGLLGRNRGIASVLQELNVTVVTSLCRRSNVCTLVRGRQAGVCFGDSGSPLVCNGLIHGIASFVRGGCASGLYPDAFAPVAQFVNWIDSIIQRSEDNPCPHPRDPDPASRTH

[2] = biological target: T2, Cathepsin G (Homo sapiens) (UniProt P08311); assay: Inhibitory activity against Cathepsin G (CatG) at 62 uM concentration
T2 sequence (whole entry): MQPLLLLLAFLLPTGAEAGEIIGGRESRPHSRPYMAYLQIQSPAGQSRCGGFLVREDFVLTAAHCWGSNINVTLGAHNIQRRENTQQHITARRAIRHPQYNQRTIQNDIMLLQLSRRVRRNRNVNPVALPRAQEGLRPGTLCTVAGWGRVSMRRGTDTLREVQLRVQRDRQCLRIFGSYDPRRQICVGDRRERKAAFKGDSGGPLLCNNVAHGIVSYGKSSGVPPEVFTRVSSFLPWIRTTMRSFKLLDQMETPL

[3] = biological target: T3, Chymotrypsin-like elastase family member 2A (Sus scrofa) (UniProt P08419); assay: Inhibitory activity against Porcine Pancreatic Elastase (PPE) at 62 uM concentration; NI = no inhibition
T3 sequence (whole entry): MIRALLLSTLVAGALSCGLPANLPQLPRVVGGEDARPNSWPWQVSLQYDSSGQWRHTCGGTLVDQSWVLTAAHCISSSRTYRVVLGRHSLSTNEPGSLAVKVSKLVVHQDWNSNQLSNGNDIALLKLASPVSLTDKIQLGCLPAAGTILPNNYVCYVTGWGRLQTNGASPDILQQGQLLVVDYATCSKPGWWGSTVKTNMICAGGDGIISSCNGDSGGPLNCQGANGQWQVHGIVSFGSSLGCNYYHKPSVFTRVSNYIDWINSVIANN

[4] = biological target: T1, Neutrophil elastase; assay: Compound was tested for the enzyme inhibitory activity against Human Leukocyte Elastase (HLE) at 62 uM concentration
[5] = biological target: T4, Neutrophil elastase (Homo sapiens) (UniProt P08246); assay: Inhibitory activity against Human Leukocyte Elastase (HLE) at 62 uM concentration
T4 sequence (whole entry): T1 sequence (P08246 whole entry)

[6] = biological target: T1, Neutrophil elastase; assay: HLE-inhibitor (Human Leukocyte Elastase) dissociation constant determined by using Dixon Plot
[7] = biological target: T5, Cathepsin G (Homo sapiens, UniProt P08311); assay: Compound was tested for the enzyme inhibitory activity against Cathepsin G (CatG); NI = no inhibition
T5 sequence (P08311 whole entry): T2 sequence (whole entry)

[8] = biological target: T2, Cathepsin G (Homo sapiens); assay: Inhibitory activity against Cathepsin G (CatG) at 63 uM concentration
Summary of the method: (§1)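 Percent inhibition of enzyme activity at a single inhibitor concentration. Assays run at 25 °C in 0.1 M HEPES, 0.5 M NaCl, pH 7.5, with 9-11% DMSO. The method otherwise follows an earlier report.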

[9] = biological target: Chymotrypsinogen A (Bos taurus) (UniProt P00766); assay: Inhibitory activity against Chymotrypsinogen at 63 uM concentration; summary of the method: as §1
[10] = biological target: T3, Chymotrypsin-like elastase family member 2A (Sus scrofa); assay: Inhibitory activity against Porcine Pancreatic Elastase (PPE) at 63 uM concentration; summary of the method: as §1
[11] = biological target: T4, Neutrophil elastase (Homo sapiens); assay: Inhibitory activity against Human Leukocyte Elastase (HLE) at 63 uM concentration; summary of the method: as §1
[12] = biological target: T2, Cathepsin G (Homo sapiens); assay: Inhibitory activity against Cathepsin G (CatG) at 29 uM concentration
[13] = biological target: Chymotrypsinogen A (Bos taurus) (UniProt P00766); assay: Inhibitory activity against Chymotrypsinogen at 29 uM concentration; NI = no inhibition
[14] = biological target: T4, Neutrophil elastase (Homo sapiens); assay: Inhibitory activity against Human Leukocyte Elastase (HLE) at 29 uM concentration; NI = no inhibition
[15] = biological target: T3, Chymotrypsin-like elastase family member 2A (Sus scrofa); assay: Inhibitory activity against Porcine Pancreatic Elastase (PPE) at 29 uM concentration; NI = no inhibition
[16] = biological target: T2, Cathepsin G (Homo sapiens); assay: Inhibitory activity against Cathepsin G (CatG) at 61 uM concentration; NI = no inhibition
[17] = biological target: Chymotrypsinogen A (Bos taurus) (UniProt P00766); assay: Inhibitory activity against Chymotrypsinogen at 61 uM concentration
[18] = biological target: T3, Chymotrypsin-like elastase family member 2A (Sus scrofa); assay: Inhibitory activity against Porcine Pancreatic Elastase (PPE) at 61 uM concentration; NI = no inhibition
[19] = biological target: T4, Neutrophil elastase (Homo sapiens); assay: Inhibitory activity against Human Leukocyte Elastase (HLE) at 61 uM concentration
[20] = biological target: T5, Cathepsin G; assay: Inhibition of Cathepsin G (CatG)
[21] = biological target: T1, Neutrophil elastase; assay: Compound was tested for the enzyme inhibitory activity against Human Leukocyte Elastase (HLE); NI = no inhibition
[22] = biological target: T2, Cathepsin G (Homo sapiens); assay: Inhibitory activity against Cathepsin G (CatG) at 28 uM concentration
[23] = biological target: T4, Neutrophil elastase (Homo sapiens); assay: Inhibitory activity against Human Leukocyte Elastase (HLE) at 28 uM concentration
[24] = biological target: T3, Chymotrypsin-like elastase family member 2A (Sus scrofa); assay: Inhibitory activity against Porcine Pancreatic Elastase (PPE) at 28 uM concentration; NI = no inhibition
[25] = biological target: Chymotrypsinogen A (Bos taurus) (UniProt P00766); assay: Inhibitory activity against Chymotrypsinogen at 28 uM concentration
[26] = biological target: T3, Chymotrypsin-like elastase family member 2A (Sus scrofa); assay: Inhibitory activity against Porcine Pancreatic Elastase (PPE) at 59 uM concentration; NI = no inhibition
[27] = biological target: T4, Neutrophil elastase (Homo sapiens); assay: Inhibitory activity against Human Leukocyte Elastase (HLE) at 59 uM concentration
[28] = biological target: T2, Cathepsin G (Homo sapiens); assay: Inhibitory activity against Cathepsin G (CatG) at 62 uM concentration; NI = no inhibition
[29] = biological target: Chymotrypsinogen A (Bos taurus) (UniProt P00766); assay: Inhibitory activity against Chymotrypsinogen at 62 uM concentration; conditions: Sus scrofa
[30] = biological target: T3, Chymotrypsin-like elastase family member 2A (Sus scrofa); assay: Inhibitory activity against Porcine Pancreatic Elastase (PPE) at 62 uM concentration

CCCCc1ccc2c(c1O)C(=O)c1c(O)cccc1C2=O
IC50 [1]: 6.4 µM

CCCOc1cc(O)c2c(c1)C(=O)c1cc(C)cc(O)c1C2=O
inhibition [2]: 35% | inhibition [3]: inactive | IC50 [4]: 5.9 µM | inhibition [5]: 100%

CCCCOC(=O)Oc1cccc2c1C(=O)c1c(OC(=O)OCCCC)cc(C)cc1C2=O
IC50 [1]: 5.1 µM | Ki [6]: 1.9 µM

CCc1ccc2c(c1)C(=O)c1ccccc1C2=O
IC50 [7]: Not Active

O=C1c2cccc(O)c2C(=O)c2c(O)cc(CO)cc21
inhibition [8]: 3% | inhibition [9]: 13% | inhibition [10]: 18% | inhibition [11]: 21%

COc1cc(OC)c2c(c1)C(=O)c1cc(CBr)cc(OC)c1C2=O
inhibition [12]: 14% | inhibition [13]: inactive | inhibition [14]: inactive | inhibition [15]: inactive

CC(=O)OCc1cc(OC(C)=O)c2c(c1)C(=O)c1cccc(OC(C)=O)c1C2=O
inhibition [16]: inactive | inhibition [17]: 3% | inhibition [18]: inactive | inhibition [19]: 30%

CCCCCCc1ccc2c(c1O)C(=O)c1c(O)cccc1C2=O
IC50 [20]: 28 µM | IC50 [1]: 4.2 µM

COc1cccc2c1C(=O)c1c(ccc(CC(C)C)c1OC(C)=O)C2=O
IC50 [7]: No inhibition

CCCCCCc1ccc2c(c1OC(=O)OCCCC)C(=O)c1c(OC(=O)OCCCC)cccc1C2=O
IC50 [1]: 2.1 µM | Ki [6]: 0.43 µM

Cc1ccc2c(c1O)C(=O)c1c(O)cccc1C2=O
IC50 [1]: 9.9 µM

Cc1ccc2c(c1)C(=O)c1ccccc1C2=O [TECTOQUINONE]
IC50 [7]: Not Active | IC50 [1]: 39 µM

COc1cccc2c1C(=O)c1c(ccc(Cc3ccccc3)c1OC(C)=O)C2=O
IC50 [7]: Not Active | IC50 [21]: Not Active

COc1cccc2c1C(=O)c1c(ccc(C)c1O)C2=O
IC50 [7]: Not Active | IC50 [1]: 19 µM

COc1cccc2c1C(=O)c1c(ccc(CC3CO3)c1O)C2=O (stereo not given)
IC50 [7]: Not Active | IC50 [21]: Not Active

CCCCOC(=O)Oc1cc(OC(=O)OCCCC)c2c(c1)C(=O)c1cc(C)cc(OC(=O)OCCCC)c1C2=O
IC50 [1]: 1.3 µM

CC(=O)Oc1cc(OC(C)=O)c2c(c1)C(=O)c1cc(CBr)cc(OC(C)=O)c1C2=O
inhibition [22]: 9% | inhibition [23]: 28% | inhibition [24]: inactive | inhibition [25]: 3%

C=CCc1ccc2c(c1OC)C(=O)c1c(OC)cccc1C2=O
IC50 [20]: > 60 µM | IC50 [21]: Not Active

CCCCOC(=O)Oc1cccc2c1C(=O)c1c(OC(=O)OCCCC)cccc1C2=O
IC50 [1]: 12 µM | Ki [6]: 7.5 µM

CC(=O)Oc1cccc2c1C(=O)c1c(OC(C)=O)cc(CBr)cc1C2=O
inhibition [26]: inactive | inhibition [27]: 33%

CC(=O)Oc1cc(OC(C)=O)c2c(c1)C(=O)c1cc(C)cc(OC(C)=O)c1C2=O [EMODIN TRIACETATE]
inhibition [28]: inactive | inhibition [29]: 3% | inhibition [30]: 22% | IC50 [4]: 13 µM | inhibition [5]: 79%
